The values that follow come from ChEMBL document CHEMBL4433210, “Synthesis and Evaluation of Bifunctional Aminothiazoles as Antiretrovirals Targeting the HIV-1 Nucleocapsid Protein” (ACS Med Chem Lett, 2019).

The term IC50 denotes the midpoint of a concentration-inhibition curve. A word on the inhibition: it is the drop in the measured response relative to a control, in per cent.

For series [1], the system named is Human immunodeficiency virus 1. The series can be described thus: Antiviral activity against HIV1 11808 harboring protease L10F/K20T/V32I/L33F/I54V/G73S/I84V/L89V/L90M mutant infected in human TZM-bl cells infected with supernatants from virus-infected human MT2 cells treated with compound for 72 hrs assessed as reduction in viral replication after 48 hrs by bright Glo-luciferase reporter gene assay. It is filed as functional, organism-based. The conditions noted are these: Human immunodeficiency virus 1, 11808. Summed up:
(§1)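 BiCycle assay: MT-2 cells infected with a drug-resistant HIV-1 strain in the presence of compound dilutions. Virus produced in this first round is then measured by infecting TZM-bl cells. The readout is IC50.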
A general note: In a reporter assay the amount or activity of a reporter protein is the signal.

For series [2], the system named is Human immunodeficiency virus 1. The experiment in a line: Antiviral activity against HIV1 7400 harboring nucleoside reverse transcriptase M41L/D67N/M184V/L210W/T215Y mutant infected in human TZM-bl cells infected with supernatants from virus-infected human MT2 cells treated with compound for 72 hrs assessed as reduction in viral replication after 48 hrs by bright Glo-luciferase reporter gene assay. It is filed as functional, organism-based. The conditions noted are these: Human immunodeficiency virus 1, 7400. The method, boiled down: as §1

For series [3], the system named is Human immunodeficiency virus 1. The experiment in a line: Selectivity ratio of IC50 for HIV1 12465 harboring protease M46I/I54V/Q58E/T74P/V82L/L90M mutant infected in human MT2 cells to IC50 for HIV1 NL4-3 infected in human MT2 cells. It is filed as functional. The method, boiled down: (§2)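 Fold change is the IC50 against the resistant strain divided by the IC50 against the wild-type NL4–3 reference. Both IC50 values come from the BiCycle assay (MT-2 infection, then TZM-bl readout of progeny virus).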

For series [4], the system named is Human immunodeficiency virus 1. The experiment in a line: Antiviral activity against wild-type HIV1 NL4-3 infected infected in human MT2 cells assessed as reduction in extracellular RNA at 20 uM and measured after 30 hrs post infection by Alu-LTR PCR protocol based method. It is filed as functional, organism-based. Summed up:
(§3)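 MT-2 cells were infected with NL4-3 at MOI 0.1 and incubated with test or reference agents at 20, 5 or 1 μM. Real-time PCR measured integrated HIV-1 DNA and intracellular and extracellular genomic HIV-1 RNA at 30 h post-infection. Levels are expressed as a percentage of the no-drug control culture.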

Series [5] relates to Human immunodeficiency virus 1. The series can be described thus: Selectivity ratio of IC50 for HIV1 11845 harboring integrase 140S/148H double mutant mutant infected in human MT2 cells to IC50 for HIV1 NL4-3 infected in human MT2 cells. It is filed as functional. Summed up: as §2
Series [6] is described as follows: Selectivity index, ratio of TD50 for cytotoxicity aginst human PBMC cells to IC50 for antiviral activity against wild type HIV1 NL4-3 infected in human TZM-bl cells assessed as reduction in viral replication after 48 hrs by bright Glo-luciferase reporter gene assay based BiCycle assay. Format: toxicity, cell-based. The conditions noted are these: read-out: Selectivity Index. The method, boiled down: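 SI calculated as TD50 from the PBMC MTS assay divided by IC50 from the BiCycle antiviral assay (MT-2 infection followed by TZM-bl read-out).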

Series [7] deals with Human immunodeficiency virus 1. The series can be described thus: Antiviral activity against wild-type HIV1 NL4-3 infected infected in human MT2 cells assessed as reduction in HIV1 intracellular genomic RNA level at 20 uM and measured after 30 hrs post infection by TaqMan probe based RT-PCR analysis. Format: functional, organism-based. The method, boiled down: as §3
Series [8] concerns Human immunodeficiency virus 1. The series can be described thus: Antiviral activity against HIV1 12465 harboring protease M46I/I54V/Q58E/T74P/V82L/L90M mutant infected in human TZM-bl cells infected with supernatants from virus-infected human MT2 cells treated with compound for 72 hrs assessed as reduction in viral replication after 48 hrs by bright Glo-luciferase reporter gene assay. It is filed as functional, organism-based. The conditions noted are these: Human immunodeficiency virus 1, 12465. The method, boiled down:
as §1

The nature of series [9]: Inhibition of synthesized Nucleocapsid protein (11 to 55 residues) assessed as reduction in NC-induced cTAR DNA destabilization pre-treated with cTAR and Nucleocapsid (11-55) for 15 mins followed by compound addition at 10 uM by spectroflurometry relative to control. Summed up: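 NC chaperone inhibition assay: fluorescence monitoring of NC-induced destabilization of cTAR DNA labelled with Alexa488 at the 5′ end and Dabcyl quencher at the 3′ end. Compound is tested at 10 μM.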

Series [10] relates to Human immunodeficiency virus 1. The experiment in a line: Antiviral activity against HIV1 11845 harboring integrase 140S/148H double mutant infected in human TZM-bl cells infected with supernatants from virus-infected human MT2 cells treated with compound for 72 hrs assessed as reduction in viral replication after 48 hrs by bright Glo-luciferase reporter gene assay. Format: functional, organism-based. The conditions noted are these: Human immunodeficiency virus 1, 11845. The method, boiled down: as §1

Series [11] relates to Human immunodeficiency virus 1. The series can be described thus: Selectivity ratio of IC50 for HIV1 12229 harboring non-nucleoside reverse transcriptase L100I/K103N/H221Y mutant infected in human MT2 cells to IC50 for HIV1 NL4-3 infected in human MT2 cells. It is filed as functional. Summed up:
as §2

Series [12] concerns Human immunodeficiency virus 1. The series can be described thus: Selectivity ratio of IC50 for HIV1 7400 harboring nucleoside reverse transcriptase M41L/D67N/M184V/L210W/T215Y mutant infected in human MT2 cells to IC50 for HIV1 NL4-3 infected in human MT2 cells. Format: functional. The method, boiled down:
as §2

For series [13], the system named is Human immunodeficiency virus 1. The series can be described thus: Antiviral activity against wild-type HIV1 NL4-3 infected infected in human MT2 cells assessed as reduction in HIV1 integrated DNA at 20 uM and measured after 30 hrs post infection by Alu-LTR PCR protocol based method. It is filed as functional, organism-based. The method, boiled down:
as §3

In series [14] the test system is Human immunodeficiency virus 1. The experiment in a line: Antiviral activity against wild-type HIV1 NL4-3 infected infected in human MT2 cells assessed as reduction in HIV1 extracellular genomic RNA level at 20 uM and measured after 30 hrs post infection by TaqMan probe based RT-PCR analysis. It is filed as functional, organism-based. Summed up:
as §3

Series [15] has as its system Human immunodeficiency virus 1. The series can be described thus: Antiviral activity against HIV1 7401 harboring nucleoside reverse transcriptase M41L/E44D/D67N/T69D/M184V/L210W/T215Y mutant infected in human TZM-bl cells infected with supernatants from virus-infected human MT2 cells treated with compound for 72 hrs assessed as reduction in viral replication after 48 hrs by bright Glo-luciferase reporter gene assay. It is filed as functional, organism-based. The conditions noted are these: Human immunodeficiency virus 1, 7401. Summed up:
as §1

The subject of series [16] is Human immunodeficiency virus 1. The experiment in a line: Antiviral activity against wild-type HIV1 NL4-3 infected infected in human MT2 cells assessed as reduction in intracellular RNA at 20 uM and measured after 30 hrs post infection by Alu-LTR PCR protocol based method. Format: functional, organism-based. The method, boiled down: as §3
Series [17] deals with Human immunodeficiency virus 1. The experiment in a line: Antiviral activity against wild type HIV1 NL4-3 infected in human TZM-bl cells assessed as reduction in viral replication after 48 hrs by bright Glo-luciferase reporter gene assay based BiCycle assay. Format: functional, organism-based. The conditions noted are these: Human immunodeficiency virus 1, NL4-3, TZM-bl. The method, boiled down: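 BiCycle format: MT-2 cells infected with wild-type NL4-3 in the presence of compound dilutions. Virus produced in this first round was then quantified by infecting TZM-bl cells. IC50 was derived from the dose-response data.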

Series [18] relates to Human immunodeficiency virus 1. The series can be described thus: Selectivity ratio of IC50 for HIV1 12231 harboring non-nucleoside reverse transcriptase 103N/179F/181C mutant infected in human MT2 cells to IC50 for HIV1 NL4-3 infected in human MT2 cells. It is filed as functional. Summed up: as §2
For series [19], the system named is Human immunodeficiency virus 1. The experiment in a line: Antiviral activity against wild-type HIV1 NL4-3 infected in human TZM-bl cells treated with compound assessed as reduction in viral replication after 48 hrs by bright Glo-luciferase reporter gene assay based monocycle assay. The conditions noted are these: Human immunodeficiency virus 1, NL4-3.
For series [20], the system named is Human immunodeficiency virus 1. The series can be described thus: Selectivity ratio of IC50 for HIV1 11808 harboring protease L10F/K20T/V32I/L33F/I54V/G73S/I84V/L89V/L90M mutant infected in human MT2 cells to IC50 for HIV1 NL4-3 infected in human MT2 cells. It is filed as functional. The method, boiled down: as §2
Series [21] concerns Human immunodeficiency virus 1. The experiment in a line: Antiviral activity against HIV1 12231 harboring non-nucleoside reverse transcriptase 103N/179F/181C mutant infected in human TZM-bl cells infected with supernatants from virus-infected human MT2 cells treated with compound for 72 hrs assessed as reduction in viral replication after 48 hrs by bright Glo-luciferase reporter gene assay. The conditions noted are these: Human immunodeficiency virus 1, 12231. Format: functional, organism-based. Summed up:
as §1

For series [22], the system named is Human immunodeficiency virus 1. The series can be described thus: Antiviral activity against HIV1 12229 harboring non-nucleoside reverse transcriptase L100I/K103N/H221Y mutant infected in human TZM-bl cells infected with supernatants from virus-infected human MT2 cells treated with compound for 72 hrs assessed as reduction in viral replication after 48 hrs by bright Glo-luciferase reporter gene assay. The conditions noted are these: Human immunodeficiency virus 1, 12229. It is filed as functional, organism-based. Summed up: as §1

The nature of series [23]: Cytotoxicity against human PBMC cells assessed as reduction in cell viability after 7 days by MTS assay. It is filed as cell-based. The conditions noted are these: read-out: TD50. Summed up: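 Cytotoxicity in peripheral blood mononuclear cells by MTS assay, giving TD50. Only compounds that met the BiCycle IC50 ≤ 5 μM criterion and were positive in the NC inhibition assay were tested.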
A general note: Tetrazolium dyes change colour on reduction, which living cells bring about.

Series [24] relates to Human immunodeficiency virus 1. The series can be described thus: Selectivity ratio of IC50 for HIV1 7401 harboring nucleoside reverse transcriptase M41L/E44D/D67N/T69D/M184V/L210W/T215Y mutant infected in human MT2 cells to IC50 for HIV1 NL4-3 infected in human MT2 cells. Format: functional. The method, boiled down: as §2
For series [25], the system named is Human immunodeficiency virus 1. The series can be described thus: Antiviral activity against wild-type HIV1 NL4-3 infected infected in human MT2 cells assessed as reduction in HIV1 intracellular genomic RNA level at 1 uM and measured after 30 hrs post infection by TaqMan probe based RT-PCR analysis. It is filed as functional, organism-based. Summed up:
as §3

For series [26], the system named is Human immunodeficiency virus 1. The series can be described thus: Antiviral activity against wild-type HIV1 NL4-3 infected infected in human MT2 cells assessed as reduction in HIV1 extracellular genomic RNA level at 1 uM and measured after 30 hrs post infection by TaqMan probe based RT-PCR analysis. Format: functional, organism-based. The method, boiled down: as §3
In general terms: Quantitative PCR measures a nucleic acid by following its amplification.

The test system of series [27] is Human immunodeficiency virus 1. The experiment in a line: Antiviral activity against wild-type HIV1 NL4-3 infected infected in human MT2 cells assessed as reduction in intracellular RNA at 1 uM and measured after 30 hrs post infection by Alu-LTR PCR protocol based method. It is filed as functional, organism-based. The method, boiled down: as §3
The test system of series [28] is Human immunodeficiency virus 1. The experiment in a line: Antiviral activity against wild-type HIV1 NL4-3 infected infected in human MT2 cells assessed as reduction in extracellular RNA at 1 uM and measured after 30 hrs post infection by Alu-LTR PCR protocol based method. It is filed as functional, organism-based. The method, boiled down: as §3

Active and inactive are the calls of the source.

With `Nc1nc(-c2ccc(OCc3cccc(C(=O)NCCNC(=O)c4ccc(COc5ccc(Cl)cc5-c5csc(N)n5)cc4)c3)cc2)cs1.O=C(O)C(F)(F)F.O=C(O)C(F)(F)F`, the IC50 in [1] is 600 nM; in series [2] it was 700 nM; in series [8], 1600 nM; in series [10], 2200 nM; in [15] it was 1400 nM; in series [17] it was 800 nM. For the same compound, the IC50 in series [19] was greater than 50000 nM; in [21] it was 6000 nM; in series [22] it was 1000 nM. In addition, the “Ratio IC50” value in series [3] was 2; in series [5], 2.7; in series [11], 1.2; in [12], 0.9; in [18] it was 7.5; in [20] it was 0.7. In addition, in [24], the “Ratio IC50” value amounted to 1.8. For the same compound, the result in series [4] was Active. The selectivity ratio at 48 h in [6] was greater than 63. Besides, the result in series [7], in series [13], in [14] and in series [16] was inactive. In addition, in series [9], the inhibition came to 20%. Also, the CC50 at 168 h in series [23] is greater than 50000 nM.
On to `Cc1cc(/C=C/C#N)cc(C)c1Nc1ccnc(Nc2ccc(C#N)cc2)n1`, for which the outcome in series [25] and in [26] was Active.
For `CC(C)CN(C[C@@H](O)[C@H](Cc1ccccc1)NC(=O)O[C@H]1CO[C@H]2OCC[C@H]21)S(=O)(=O)c1ccc(N)cc1`, the outcome in series [27] was inactive. Also, in series [28], the result was Active.
